Among the data in ChEMBL document CHEMBL1165980, “Synthesis and structure-activity relationship study of novel cytotoxic carbamate and N-acylheterocyclic bearing derivatives of betulin and betulinic acid” (Bioorg Med Chem, 2010) are IC50 and inhibition values, retold here.

In one assay the test system is HepG2. Put plainly: Cytotoxicity against human HepG2 cells after 72 hrs by MTT assay. The following applies: HepG2, 72 h. Format: functional, cell-based. Summed up:
(§1)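 Exponentially growing cells seeded at 1–8 × 10³ cells/well and left 24 h. Medium then replaced with medium holding compound in DMSO (final DMSO <0.1%), ten serial threefold dilutions, or DMSO alone. Triplicate wells, 72 h exposure. MTT added, 1 h at 37 °C, formazan dissolved in DMSO, A550 read. IC50 by non-linear regression; mean ± SD of at least three experiments.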
Background: Formazan colour is commonly taken as a measure of viable cells.

A further assay has as its system Jurkat. Put plainly: Cytotoxicity against human Jurkat cells after 72 hrs by XTT assay. It is filed as functional, cell-based. Summed up:
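Exponentially growing Jurkat cells (RPMI 1640, 10% heat-inactivated FBS, 1% P/S, 2 mM glutamine) seeded at 5.5 × 10³ cells/well. Exposed to ten serial threefold dilutions of compound or DMSO vehicle in medium, triplicate wells, 72 h. XTT labeling mixture then added for 4 h at 37 °C, A450 read. IC50 by non-linear regression; mean ± SD of at least three experiments.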

Another assay relates to HeLa. Put plainly: Cytotoxicity against human HeLa cells after 72 hrs by MTT assay. Format: functional, cell-based. In a few lines: as §1
Another assay deals with HT-29. Put plainly: Cytotoxicity against human HT-29 cells after 72 hrs by MTT assay. The following applies: HT-29, 72 h. It is filed as functional, cell-based. In a few lines: as §1
Assay [1] concerns the target T1, DNA topoisomerase 1 (Homo sapiens) (UniProt P11387).
T1 sequence (whole entry): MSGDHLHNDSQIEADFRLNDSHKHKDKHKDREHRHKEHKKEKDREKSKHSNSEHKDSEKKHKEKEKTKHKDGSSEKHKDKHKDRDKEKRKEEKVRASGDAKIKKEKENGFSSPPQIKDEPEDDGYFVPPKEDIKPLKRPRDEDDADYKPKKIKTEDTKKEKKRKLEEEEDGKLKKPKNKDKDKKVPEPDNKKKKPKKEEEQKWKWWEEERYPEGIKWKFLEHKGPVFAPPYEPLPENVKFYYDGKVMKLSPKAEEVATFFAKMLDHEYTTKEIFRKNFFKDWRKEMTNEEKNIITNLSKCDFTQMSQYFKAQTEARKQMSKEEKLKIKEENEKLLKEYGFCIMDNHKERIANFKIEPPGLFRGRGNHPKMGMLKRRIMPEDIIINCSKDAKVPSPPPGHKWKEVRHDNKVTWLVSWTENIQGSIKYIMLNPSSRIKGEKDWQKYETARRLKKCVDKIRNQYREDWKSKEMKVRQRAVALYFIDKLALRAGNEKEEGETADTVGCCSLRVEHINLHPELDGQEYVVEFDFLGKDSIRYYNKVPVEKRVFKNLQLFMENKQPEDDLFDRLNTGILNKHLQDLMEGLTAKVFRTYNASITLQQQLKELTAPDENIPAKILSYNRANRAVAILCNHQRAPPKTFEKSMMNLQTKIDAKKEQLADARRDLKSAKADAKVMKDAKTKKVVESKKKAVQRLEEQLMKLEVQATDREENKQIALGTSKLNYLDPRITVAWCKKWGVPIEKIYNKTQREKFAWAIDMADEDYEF
Put plainly: Inhibition of DNA topoisomerase 1-mediated relaxation of supercoiled plasmid DNA at 100 uM after 3 hrs by gel electrophoresis. Summed up:
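Topoisomerase I kit assay. Compound at 100 µM final with 0.5% DMSO. Started with 5 U topo I, run 30 min at 37 °C, stopped with 1% SDS. Products resolved on 1% agarose in TAE at 80 V for 3 h, ethidium-stained. Inhibition scored 0 to 3+.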

The next assay deals with PC-3. Description: Cytotoxicity against human PC3 cells after 72 hrs by MTT assay. Format: functional, cell-based. The following applies: PC-3, 72 h. In a few lines:
as §1

Setting [2] is: in the assay text read “after 30 mins” for “after 3 hrs”.

The source made the active and inactive calls. The rule behind the calls is not given here.

A word on the IC50: it is the point on the concentration scale where inhibition reaches its midpoint. Low values mean greater potency, high ones weaker potency. `C=C(C)[C@@H]1CC[C@]2(C(=O)n3ccnc3C)CC[C@]3(C)[C@H](CC[C@@H]4[C@@]5(C)C=CC(=O)C(C)(C)[C@@H]5CC[C@]43C)[C@@H]12`: the half-inhibitory concentration (IC50) in the assay on HepG2 is 6.8 µM; in the assay with Jurkat, 12.5 µM; in the assay on HeLa, 10.6 µM; in the assay with HT-29 it was 9 µM. In addition, in assay [1] (setting [2]), the inhibition entry was “inactive”.

Regarding `C=C(COC)[C@@H]1CC[C@]2(COC(=O)n3ccnc3C)CC[C@]3(C)[C@H](CC[C@@H]4[C@@]5(C)CC[C@H](OC(=O)n6ccnc6C)C(C)(C)[C@@H]5CC[C@]43C)[C@@H]12`, the IC50 with HepG2 was 28.2 µM; with Jurkat, more than 30 µM; in the assay with HeLa, 13.4 µM; in the assay with HT-29 it was more than 30 µM. In addition, the inhibition result in assay [1] (setting [2]) is “inactive”.

Consider `C=C(C)[C@@H]1CC[C@]2(COC(C)=O)CC[C@]3(C)[C@H](CC[C@@H]4[C@@]5(C)CC[C@H](OC(=O)n6cncn6)C(C)(C)[C@@H]5CC[C@]43C)[C@@H]12`, for which the 50% inhibitory concentration (IC50) with HT-29 and in the assay with PC-3 was more than 30 µM throughout.

Take `C=C(COC)[C@@H]1CC[C@]2(COC(=O)n3cncn3)CC[C@]3(C)[C@H](CC[C@@H]4[C@@]5(C)CC[C@H](OC(=O)n6cncn6)C(C)(C)[C@@H]5CC[C@]43C)[C@@H]12`: the values for the IC50 in the assay on HT-29 and with PC-3 were 12.3 µM and 6.4 µM, respectively. Besides, the inhibition result in assay [1] was “inactive”.

With `C=C(COC)[C@@H]1CC[C@]2(COC(=O)n3ccnc3C)CC[C@]3(C)[C@H](CC[C@@H]4[C@@]5(C)CC[C@H](O)C(C)(C)[C@@H]5CC[C@]43C)[C@@H]12`, the IC50 in the assay on HepG2 worked out at 14.4 µM; with Jurkat, 24.8 µM; in the assay with HeLa, 8.9 µM; in the assay with HT-29 it was 10.4 µM. For the same molecule, the inhibition result in assay [1] (setting [2]) was “inactive”.

As for `C=C(C)[C@@H]1CC[C@]2(COC(C)=O)CC[C@]3(C)[C@H](CC[C@@H]4[C@@]5(C)CC[C@H](OC(=O)n6ccnc6C)C(C)(C)[C@@H]5CC[C@]43C)[C@@H]12`, the IC50 in the assay on HepG2, with Jurkat, with HeLa and in the assay on HT-29 was more than 30 µM in each case.

Regarding `C=C(C)[C@@H]1CC[C@]2(COC(=O)n3ccnc3C)CC[C@]3(C)[C@H](CC[C@@H]4[C@@]5(C)CC[C@H](OC(C)=O)C(C)(C)[C@@H]5CC[C@]43C)[C@@H]12`, the IC50 with HepG2, in the assay on Jurkat, in the assay on HeLa and with HT-29 was more than 30 µM each time.

For the molecule `C=C(C)[C@@H]1CC[C@]2(COC(=O)n3ccnc3C)CC[C@]3(C)[C@H](CC[C@@H]4[C@@]5(C)CC[C@H](OC(=O)n6ccnc6C)C(C)(C)[C@@H]5CC[C@]43C)[C@@H]12`, the half-inhibitory concentration (IC50) in the assay with HepG2, in the assay on Jurkat, in the assay on HeLa and with HT-29 was more than 30 µM in each case. In assay [1] (setting [2]), the inhibition result was “inactive”.

Turning to `C=C(C)[C@@H]1CC[C@]2(COC(=O)n3cncn3)CC[C@]3(C)[C@H](CC[C@@H]4[C@@]5(C)CC[C@H](OC(C)=O)C(C)(C)[C@@H]5CC[C@]43C)[C@@H]12`, the IC50 with HT-29 and in the assay with PC-3 was more than 30 µM throughout.

With `C=C(C)[C@@H]1CC[C@]2(COC(=O)n3ccnc3C)CC[C@]3(C)[C@H](CC[C@@H]4[C@@]5(C)CC[C@H](O)C(C)(C)[C@@H]5CC[C@]43C)[C@@H]12`, the half-inhibitory concentration (IC50) worked out at 36.4 µM with HepG2, 15.8 µM in the assay with Jurkat, 11 µM with HeLa and 16.2 µM in the assay with HT-29. The inhibition entry in assay [1] (setting [2]) is “inactive”.

Take `Cc1nccn1C(=O)OC[C@]12CC[C@@H]([C@@H](C)C=O)C1[C@H]1CC[C@@H]3[C@@]4(C)CC[C@H](O)C(C)(C)[C@@H]4CC[C@@]3(C)[C@]1(C)CC2` (stereo not given in full): the IC50 came out at 14.3 µM in the assay on HepG2, 21.3 µM with Jurkat, 16.6 µM with HeLa and 15.8 µM in the assay with HT-29. For the same molecule, in assay [1] (setting [2]), the inhibition result was “Active”.
